MrgX1 antagonist = human MrgX1 receptor antagonism, primary screen; Q96LB2; MRGX1-HEK293 calcium flux, Fluo-4, BAM8-22 antagonism; stronger effect = lower value; B-score at 10 µM; 310,000 tested, 1.3% active; AID 588676;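 active means calcium-response B-score plate-corrected more than 3 library SD below zero, starting fluorescence within 5 deviations, no agonist response on first addition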;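 further: peak minus trough fluorescence over baseline after final BAM8-22 challenge near maximal dose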
Target sequence (Q96LB2 whole entry, looked up): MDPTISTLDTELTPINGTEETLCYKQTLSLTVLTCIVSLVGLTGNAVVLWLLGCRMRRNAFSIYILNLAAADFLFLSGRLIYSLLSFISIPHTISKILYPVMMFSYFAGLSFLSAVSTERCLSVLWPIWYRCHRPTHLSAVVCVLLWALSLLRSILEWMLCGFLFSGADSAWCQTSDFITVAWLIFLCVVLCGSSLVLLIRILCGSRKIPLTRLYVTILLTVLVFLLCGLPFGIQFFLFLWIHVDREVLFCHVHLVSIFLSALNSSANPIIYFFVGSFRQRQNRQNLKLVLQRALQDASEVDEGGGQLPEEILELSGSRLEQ
MrgX1 ag = human MrgX1 receptor agonism, primary screen | 310,000 tested, 0.44% active | Q96LB2 | MrgX1-HEK293 cells, Fluo-4 calcium fluorescence, agonist mode; stronger effect = higher value | AID 588627 | B-score at 10 µM;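 active means calcium response B-score plate-corrected fluorescence ratio at least 3 library SD, with starting fluorescence B-score inside 5 SD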
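Material: MrgX1-expressing HEK293 cells; input: 15,000 cells per well; doses: test compound given as first of three sequential additions; schedule: overnight plating before 1 h dye loading; technique: Fluo-4 NW calcium-flux fluorescence, kinetic read; evaluation: baseline-normalised fluorescence change ratio, B-scored; control set: plate-wise positive and negative controls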
RGS4 act = potentiators or activators of RGS4 | HEK293 M3R/inducible RGS4, carbachol calcium flux Fluo4; stronger effect = lower value | B-score at 10 µM | 310,000 tested, 0.92% active | AID 463111;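 active means B-score of the integrated calcium signal more than 4 SD below the library mean, with starting fluorescence not abnormally high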;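 further: negative B-score means reduced calcium response which marks RGS4 activation or potentiation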
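Also added: carbachol at ECmax as muscarinic agonist stimulus; Assay system: HEK293 cells with stable M3R and inducible RGS4; Timing: overnight RGS4 induction, 30 min dye load 37 °C, 20 min compound RT; Measured by: Fluo4-AM (2 µM) calcium-flux fluorescence, kinetic read.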
MrgX1 allo act = allosterically activates human MrgX1 receptor signaling; Q96LB2; 310,000 tested, 0.63% active; B-score at 10 µM; AID 588675; MrgX1-HEK293, Fluo-4 calcium flux, FDSS; stronger effect = higher value;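 active means plate-corrected calcium response at least 3 library SD above typical, normal starting fluorescence, not activating the receptor alone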;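 further: compound read alongside a low EC10 to EC30 dose of BAM8-22 agonist; peak minus trough fluorescence over baseline measured at the second addition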
RGS4 inh = inhibitors of human RGS4. HEK293 M3R/RGS4 inducible, Fluo-4 calcium flux; stronger effect = higher value; triggered by carbachol at its EC20. B-score at 10 µM. 310,000 tested, 0.45% active;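 active means B-score, a plate-corrected calcium signal, over three deviations above library mean, with baseline fluorescence within five deviations of library mean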;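 further: RGS4 expression induced by doxycycline in cells with stable M3 receptor; B-score is computed from the integrated fluorescence ratio over baseline after carbachol; higher B-score means a larger calcium signal and so more RGS4 inhibition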
Target sequence (P49798 whole entry, looked up): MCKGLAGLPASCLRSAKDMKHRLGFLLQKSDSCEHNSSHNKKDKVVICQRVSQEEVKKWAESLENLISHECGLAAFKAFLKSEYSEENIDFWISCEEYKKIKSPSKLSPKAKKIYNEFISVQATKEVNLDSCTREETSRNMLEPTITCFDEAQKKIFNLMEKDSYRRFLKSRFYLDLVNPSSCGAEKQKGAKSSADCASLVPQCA
RGS4 inh valid = validation of RGS4 inhibitors; shares compounds with RGS4 inh; HEK293 M3R/RGS4, carbachol calcium Fluo-4 fluorescence; carbachol added at its EC20; 0 = buffer wells, 100 = carbachol control; calcium response, % at 10 µM; 1,700 tested, 65% active;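 active means duplicate-averaged calcium response above the buffer-only control mean plus 5 SD of those controls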;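 further: integrated fluorescence ratio F max minus min over baseline F0; higher response in RGS4-induced cells means RGS4 inhibition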
RGS4 uninduced = non-induced cell nonspecific activity of RGS4 inhibitors; shares compounds with RGS4 inh; HEK293 M3R non-induced, carbachol calcium Fluo-4; submaximal (EC20) carbachol stimulus; buffer wells 0%, carbachol control wells 100%; activity (percent), % at 10 µM; 1,900 tested, 20% active; AID 493000; call rule not given here;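 further: RGS4 induction absent so cells express M3R without RGS4; higher means more calcium signal and flags a non-specific hit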
RGS4 inh ctr2 = signal in non-induced cells without carbachol, RGS4 inhibitor counter-screen; shares compounds with RGS4 inh; HEK293 M3R/RGS4 non-induced, Fluo-4 calcium, no carbachol; normalised: buffer wells 0%, carbachol wells 100%; 1,900 tested, 22% active; calcium response (agonist-mode artifact), % at 10 µM;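 active means duplicate-averaged calcium rise in uninduced cells above buffer wells' mean plus 5 SD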
The depositor's hits bear a star. Sampled rows, rich in hits. Any-hit rate of the full collection: about 3.5%.

How did CCN(CC)c1nc(N)c2c(N)nc3c(c2c1C#N)CC(c1ccccc1)O3 (stereo not drawn) do in these assays?
MrgX1 antagonist: inactive; MrgX1 ag: inactive; RGS4 act: inactive; MrgX1 allo act: inactive; RGS4 inh: 5.3*; RGS4 inh valid: 18%*; RGS4 uninduced: inactive; RGS4 inh ctr2: inactive

How did O=[N+]([O-])c1c(NCCCO)cc(N2CCCCCC2)c2nonc12 do in these assays?
MrgX1 antagonist: inactive; MrgX1 ag: inactive; RGS4 act: inactive; MrgX1 allo act: inactive; RGS4 inh: inactive

Results for Cc1ccc(/C=C/C(=O)c2ccccc(=O)c2O)cc1C ?
MrgX1 antagonist: inactive; MrgX1 ag: inactive; RGS4 act: inactive; MrgX1 allo act: inactive; RGS4 inh: 11*; RGS4 inh valid: 48%*; RGS4 uninduced: inactive; RGS4 inh ctr2: 72%*

What do the screens show for `COc1ccc(C(=O)/C=C/c2ccc(O)cc2)c(O)c1CC=C(C)C`?
MrgX1 antagonist: inactive; MrgX1 ag: inactive; RGS4 act: inactive; MrgX1 allo act: inactive; RGS4 inh: 6.4*; RGS4 inh valid: 19%*; RGS4 uninduced: inactive; RGS4 inh ctr2: inactive

Results for CC1Sc2ccc(S(=O)(=O)N3CCN(c4cccc(Cl)c4)CC3)cc2NC1=O (stereo not drawn) ?
MrgX1 antagonist: inactive; MrgX1 ag: inactive; RGS4 act: inactive; MrgX1 allo act: inactive; RGS4 inh: inactive

How did COc1ccccc1NC(=O)CSc1nnnn1-c1ccc(C(=O)O)cc1 do in these assays?
MrgX1 antagonist: inactive; MrgX1 ag: inactive; RGS4 act: inactive; MrgX1 allo act: inactive; RGS4 inh: inactive

How did COc1ccc(OCCSc2nnc(Cc3cccc4ccccc34)n2N)cc1 do in these assays?
MrgX1 antagonist: inactive; MrgX1 ag: inactive; RGS4 act: inactive; MrgX1 allo act: inactive; RGS4 inh: inactive; RGS4 uninduced: inactive; RGS4 inh ctr2: inactive

Results for Cc1ccc2nc(Cl)c(/C=C/C(=O)c3ccco3)cc2c1 ?
MrgX1 antagonist: inactive; MrgX1 ag: inactive; RGS4 act: inactive; MrgX1 allo act: inactive; RGS4 inh: inactive; RGS4 inh valid: inactive; RGS4 uninduced: 50%*; RGS4 inh ctr2: inactive

What do the screens show for `CN1C(=O)/C(=C\c2ccncc2)SC1=Nc1ccccc1`?
MrgX1 antagonist: inactive; MrgX1 ag: inactive; RGS4 act: inactive; MrgX1 allo act: inactive; RGS4 inh: 6.3*; RGS4 inh valid: 40%*; RGS4 uninduced: 56%*; RGS4 inh ctr2: inactive

What do the screens show for `O=S(=O)(Nc1ccc(O)c2ccccc12)c1cccs1`?
MrgX1 antagonist: inactive; MrgX1 ag: inactive; RGS4 act: inactive; MrgX1 allo act: inactive; RGS4 inh: 8.1*; RGS4 inh valid: 37%*; RGS4 uninduced: inactive; RGS4 inh ctr2: inactive

How did CC(=O)OCCNc1cc(Sc2nc3ccccc3[nH]2)c2nonc2c1[N+](=O)[O-] do in these assays?
MrgX1 antagonist: inactive; MrgX1 ag: inactive; RGS4 act: inactive; MrgX1 allo act: inactive; RGS4 inh: 15*; RGS4 inh valid: 6.5%*; RGS4 uninduced: inactive; RGS4 inh ctr2: inactive

How did O=C(Nc1cc(C(F)(F)F)ccc1Cl)C(NCc1ccccc1)c1ccccc1 (stereo not drawn) do in these assays?
MrgX1 antagonist: inactive; MrgX1 ag: inactive; RGS4 act: inactive; MrgX1 allo act: inactive; RGS4 inh: inactive

What do the screens show for `COc1ccc(OC)c(-c2nc3ccccc3nc2-c2ccccc2)c1`?
MrgX1 antagonist: inactive; MrgX1 ag: inactive; RGS4 act: inactive; MrgX1 allo act: inactive; RGS4 inh: inactive; RGS4 inh valid: inactive; RGS4 uninduced: inactive; RGS4 inh ctr2: inactive

What do the screens show for `COCCCNC(=S)N(CCO)Cc1cc2cc3c(cc2[nH]c1=O)OCCO3`?
MrgX1 antagonist: inactive; MrgX1 ag: inactive; RGS4 act: inactive; MrgX1 allo act: inactive; RGS4 inh: 5.2*; RGS4 inh valid: inactive; RGS4 uninduced: inactive; RGS4 inh ctr2: inactive

What do the screens show for `Cn1cc(Cl)c(C(=O)NNC(=S)NC2CCCCC2)n1`?
MrgX1 antagonist: inactive; MrgX1 ag: inactive; RGS4 act: inactive; MrgX1 allo act: inactive; RGS4 inh: 15*; RGS4 inh valid: 39%*; RGS4 uninduced: 50%*; RGS4 inh ctr2: inactive

How did N#C/C(=C/c1cccc(O)c1)C(=O)NCc1ccc(Cl)cc1 do in these assays?
MrgX1 antagonist: inactive; MrgX1 ag: inactive; RGS4 act: inactive; MrgX1 allo act: inactive; RGS4 inh: 5.9*; RGS4 inh valid: 80%*; RGS4 uninduced: 73%*; RGS4 inh ctr2: inactive

What do the screens show for `COc1ccc(-c2cc(C(F)(F)F)n3nc(C(=O)NCc4ccco4)cc3n2)cc1`?
MrgX1 antagonist: inactive; MrgX1 ag: inactive; RGS4 act: inactive; MrgX1 allo act: inactive; RGS4 inh: inactive; RGS4 uninduced: inactive; RGS4 inh ctr2: inactive

How did COc1cc(OC)c(OC)cc1NC(=O)CC1COc2ccccc2O1 (stereo not drawn) do in these assays?
MrgX1 antagonist: inactive; MrgX1 ag: inactive; RGS4 act: inactive; MrgX1 allo act: inactive; RGS4 inh: inactive

What do the screens show for `COC(=O)c1nn(C23CC4CC(CC(C4)C2)C3)c2c1C(=O)N(c1ccc(Br)cc1)C2=O`?
MrgX1 antagonist: inactive; MrgX1 ag: inactive; RGS4 act: inactive; MrgX1 allo act: inactive; RGS4 inh: 5.9*; RGS4 inh valid: 7.5%*; RGS4 uninduced: inactive; RGS4 inh ctr2: inactive

What do the screens show for `Cc1cccc(N(C)c2cc(C)nc3ncnn23)c1`?
MrgX1 antagonist: inactive; MrgX1 ag: inactive; RGS4 act: inactive; MrgX1 allo act: inactive; RGS4 inh: inactive

How did CCOC(=O)C1=C(c2ccccc2)NC(=O)NC1c1cc(Cl)c(O)c(OC)c1 (stereo not drawn) do in these assays?
MrgX1 antagonist: inactive; MrgX1 ag: inactive; RGS4 act: inactive; MrgX1 allo act: inactive; RGS4 inh: inactive

Results for O=C(/C=C/c1ccc([N+](=O)[O-])cc1)c1ccco1 ?
MrgX1 antagonist: inactive; MrgX1 ag: inactive; RGS4 act: inactive; MrgX1 allo act: inactive; RGS4 inh: 11*; RGS4 inh valid: 12%*; RGS4 uninduced: inactive; RGS4 inh ctr2: inactive
